The values that follow come from ChEMBL document CHEMBL1148276, “Oral bioavailability of a new class of micro-opioid receptor agonists containing 3,6-bis[Dmt-NH(CH(2))(n)]-2(1H)-pyrazinone with central-mediated analgesia” (J Med Chem, 2004).

Structures are written as SMILES.

A word on the IC50: it is the point on the concentration scale where inhibition reaches its midpoint. Higher therefore signals weaker potency. The term Ki denotes the dissociation constant of the complex between target and ligand, obtained from inhibition or displacement. Low values mean a stronger hold on the target, high ones a looser hold on the target.

The target of assay [1] is Mu-type opioid receptor (Cavia porcellus, UniProt P97266). Description: Compound was tested for Opioid receptor mu 1 agonism in isolated tissues from guinea pig ileum. The class given is functional, tissue-based.
Sequence of Mu-type opioid receptor (Cavia porcellus, UniProt P97266) (P97266 whole entry): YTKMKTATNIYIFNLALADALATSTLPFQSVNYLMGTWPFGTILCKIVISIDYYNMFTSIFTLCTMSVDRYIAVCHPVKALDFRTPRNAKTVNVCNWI
Assay [2] concerns the target Delta-type opioid receptor (Rattus norvegicus, UniProt P33533). Nature of the assay: Compound was tested for binding affinity towards opioid receptor delta 1 by displacing [3H]DPDPE radioligand in rat brain P2 synaptosomes membranes. The class given is cell membranes. A digest of the protocol:
(§1)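 Competition binding at equilibrium (2.5 h, 22 °C) on rat brain P2 synaptosomal membranes, preincubated to strip endogenous opioids, washed with protease inhibitor, stored in 20% glycerol at -80 °C; [3H]DAMGO (μ) or [3H]DPDPE (δ); nonspecific binding with 2 μM unlabeled peptide; GF/C filtration; Ki by Cheng-Prusoff, duplicates, 5-8 doses, 3-5 preparations.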

Assay [3] deals with Mu-type opioid receptor (Rattus norvegicus, UniProt P33535). Description: Compound was tested for binding affinity towards Opioid receptor mu 1 by displacing [3H]DAGO radioligand in rat brain P2 synaptosomes membranes. The class given is cell membranes.
Sequence of Mu-type opioid receptor (Rattus norvegicus, UniProt P33535) (P33535 whole entry): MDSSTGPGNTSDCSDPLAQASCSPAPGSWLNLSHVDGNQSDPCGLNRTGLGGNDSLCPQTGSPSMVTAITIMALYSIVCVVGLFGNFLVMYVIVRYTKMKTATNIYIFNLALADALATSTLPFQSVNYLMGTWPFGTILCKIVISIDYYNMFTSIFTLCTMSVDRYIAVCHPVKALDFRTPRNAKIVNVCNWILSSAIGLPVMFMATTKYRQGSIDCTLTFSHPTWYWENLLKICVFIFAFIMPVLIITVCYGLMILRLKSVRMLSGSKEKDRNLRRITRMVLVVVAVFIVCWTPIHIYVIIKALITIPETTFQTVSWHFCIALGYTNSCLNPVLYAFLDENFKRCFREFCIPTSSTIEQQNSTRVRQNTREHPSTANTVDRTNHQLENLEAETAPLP
For assay [4], the system named is Opioid receptors; mu & delta. Description: Selectivity ratio of Ki of delta-opioid receptor to mu-opioid receptor. The format is protein assay. A digest of the protocol:
as §1

For assay [5], the target named is Delta-type opioid receptor (Mus musculus, UniProt P32300). Nature of the assay: Compound was tested for opioid receptor delta 1 agonism or antagonism in mouse vas deferens. The format is functional, tissue-based.
Sequence of Delta-type opioid receptor (Mus musculus, UniProt P32300) (P32300 whole entry): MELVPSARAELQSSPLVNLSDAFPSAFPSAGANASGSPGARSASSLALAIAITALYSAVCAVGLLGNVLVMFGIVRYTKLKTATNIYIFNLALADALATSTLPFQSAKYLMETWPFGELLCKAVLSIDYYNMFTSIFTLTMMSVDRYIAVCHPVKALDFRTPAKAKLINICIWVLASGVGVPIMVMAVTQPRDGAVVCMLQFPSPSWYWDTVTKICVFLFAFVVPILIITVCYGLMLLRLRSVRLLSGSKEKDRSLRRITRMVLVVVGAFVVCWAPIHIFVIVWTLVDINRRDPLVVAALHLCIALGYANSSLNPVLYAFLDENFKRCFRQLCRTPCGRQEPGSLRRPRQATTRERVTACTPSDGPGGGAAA
For assay [6], the system named is Mus musculus. Nature of the assay: Potency relative to morphine in tail flick test in mice, intracerebroventricularly; Vale ranges from 50-63. The format is functional. In outline: (§2)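 Male Swiss-Webster mice (20-25 g); radiant-heat tail-flick, baseline 2-3 s, cutoff 8 s; dosing icv or sc in saline pH 7, po in water; readings from 10, 15 or 30 min respectively until return to baseline; AUC of latency vs time, 5-7 mice per point; relative potency from doses giving analgesia equivalent to morphine.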

The species entered for assay [7] is Mus musculus. Nature of the assay: Potency relative to morphine in hot plate test in mice, perorally; Vale ranges from 0.16-0.24. The class given is functional.
For assay [8], the species on record is Mus musculus. Nature of the assay: Potency relative to morphine in tail flick test in mice, perorally. The format is functional. A digest of the protocol:
as §2
In general terms: Hot-plate and tail-flick tests time the reaction to a heat stimulus.

In assay [9] the test system is Mus musculus. Description: Potency relative to morphine in tail flick test in mice, subcutaneously. The class given is functional. A digest of the protocol: as §2
Assay [10] relates to Mus musculus. Description: Potency relative to morphine in hot plate test in mice, intracerebroventricularly; Vale ranges from 18-21. The class given is functional.
In assay [11] the test system is Mus musculus. Nature of the assay: Potency relative to morphine in hot plate test in mice, subcutaneously. The class given is functional.

Sequence of Delta-type opioid receptor (Rattus norvegicus, UniProt P33533) (P33533 whole entry): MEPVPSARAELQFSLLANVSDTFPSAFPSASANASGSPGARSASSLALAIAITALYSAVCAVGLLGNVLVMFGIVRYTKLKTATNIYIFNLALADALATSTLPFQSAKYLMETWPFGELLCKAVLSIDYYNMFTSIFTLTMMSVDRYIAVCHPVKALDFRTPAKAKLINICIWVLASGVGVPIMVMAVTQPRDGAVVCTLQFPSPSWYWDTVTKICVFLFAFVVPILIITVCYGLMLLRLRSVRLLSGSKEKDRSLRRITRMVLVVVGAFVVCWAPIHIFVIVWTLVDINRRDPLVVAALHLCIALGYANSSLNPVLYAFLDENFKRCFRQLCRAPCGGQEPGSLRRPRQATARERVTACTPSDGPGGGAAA

For `Cc1cc(O)cc(C)c1CC(N)C(=O)NCc1nc(O)c(CNC(=O)C(N)Cc2c(C)cc(O)cc2C)nc1C` (stereo not given), the IC50 is 1690 nM on Mu-type opioid receptor [1] and over 10000 nM in [5]. Moreover, the Ki in assay [2] amounted to 15.7 nM; on Mu-type opioid receptor [3], 1.16 nM. The Ratio in assay [4] stood at 13.5.
For the compound `Cc1cc(O)cc(C)c1CC(N)C(=O)NCCCc1nc(O)c(CCCNC(=O)C(N)Cc2c(C)cc(O)cc2C)nc1C.Cl.Cl` (stereo not given), the Activity with Mus musculus [6] amounted to 63; in the assay filed under Mus musculus [7] it was 0.24; in the assay listed under Mus musculus [8], 0.42; in the assay with Mus musculus [9] it was 0.63; in the assay on Mus musculus [10], 21; in the assay with Mus musculus [11], 0.55. Besides, the 50% inhibitory concentration (IC50) against Mu-type opioid receptor [1] is 1.33 nM; in assay [5], over 1000 nM. For the same compound, the Ki came out at 13.2 nM in assay [2] and 0.042 nM at Mu-type opioid receptor [3]. In [4], the Ratio is 307.
Turning to `Cc1nc(CCCCNC(=O)C(N)Cc2ccc(O)cc2)c(O)nc1CCCCNC(=O)C(N)Cc1ccc(O)cc1` (stereo not given), the Ki came to 2190 nM in assay [2] and 70.2 nM at Mu-type opioid receptor [3]. In addition, in [4], the Ratio was 31.
In assay [2], `Cc1nc(CNC(=O)C(N)Cc2ccc(O)cc2)c(=O)[nH]c1CNC(=O)C(N)Cc1ccc(O)cc1` (stereo not given) registered an inhibition constant Ki of 1830 nM. Also, the Ratio in assay [4] was 4.
Turning to `Cc1nc(CCCNC(=O)C(N)Cc2ccc(O)cc2)c(O)nc1CCCNC(=O)C(N)Cc1ccc(O)cc1` (stereo not given), the inhibition constant Ki in [2] came out at 435 nM; on Mu-type opioid receptor [3], 25.7 nM. In addition, the Ratio in [4] was 17.
In the same order, the values of `Cc1nc(CCNC(=O)C(N)Cc2ccc(O)cc2)c(=O)[nH]c1CCNC(=O)C(N)Cc1ccc(O)cc1` (stereo not given) are 2900 nM, 309 nM and 9.4.
In the case of `Cc1cc(O)cc(C)c1CC(N)C(=O)NCCCCc1nc(O)c(CCCCNC(=O)C(N)Cc2c(C)cc(O)cc2C)nc1C` (stereo not given), the IC50 on Mu-type opioid receptor [1] was found to be 1.9 nM; in assay [5], 41.5 nM. Further, the inhibition constant Ki in [2] is 23.2 nM; on Mu-type opioid receptor [3], 0.114 nM. Also, the Ratio in assay [4] turned out to be 204.
Take `Cc1cc(O)cc(C)c1CC(N)C(=O)NCCc1nc(O)c(CCNC(=O)C(N)Cc2c(C)cc(O)cc2C)nc1C` (stereo not given): the results for the IC50 (at Mu-type opioid receptor [1]; in assay [5]) were 12.9 nM and over 10000 nM, respectively. The Ki in [2] was 7.26 nM.
